# Data as given in ChEMBL document CHEMBL1799951, “FimH antagonists for the oral treatment of urinary tract infections: from design and synthesis to in vitro and in vivo evaluation” (J Med Chem, 2010).
# Activity calls are given as the source filed them. The calls are words filed in the database; no cut-off is given here.
# Columns and labels:
# [1] = Dissociation constant, pKa of the compound by NMR spectrometric analysis; assay type: physicochemical
# [2] = Permeability coefficient, log Pe of the compound by PAMPA method; assay type: ADME
# Outline: (§1)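 PAMPA with GIT-0 lipid, donor analyte 50 μM at pH 5.0, 6.2 and 7.4 in quadruplicate, 16 h undisturbed incubation. Donor and acceptor quantified by UV and LC-MS.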
# [3] = AUC (0 to 24 hrs) in urine of urinary tract infection C3H/HeN mouse model at 50 mg/kg, iv administered as single dose measured after 6 hrs by LC-MS analysis; assay type: ADME, organism-based; set-up: time < 24 hr, dose 50 mg/kg, route intravenous
# Outline: (§2)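 Female C3H/HeN mice (19-25 g) dosed once iv at 50 mg/kg in 100 μL PBS via tail vein. Blood and urine (10 μL) sampled at 6 min, 30 min, 1, 2, 4, 6, 8 and 24 h. Proteins precipitated with methanol, centrifuged, and supernatant quantified by LC-MS.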
# [4] = Cmax in plasma of urinary tract infection C3H/HeN mouse model at 50 mg/kg, iv administered as single dose measured after 6 hrs by LC-MS analysis; assay type: ADME, organism-based; set-up: dose 50 mg/kg, route intravenous; outline: as §2
# Escherichia coli [5] = experiment: Antibacterial activity against Escherichia coli […] infected in urinary tract infection C3H/HeN mouse model assessed as log reduction in bacterial CFU in urine of mouse at 50 mg/kg, iv administered as single dose 1 hr before infection and measured after 3 hrs post infection; assay type: functional
# Outline: (§3)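 Female C3H/HeN mice dosed iv into the tail vein in 100 μL PBS, then infected transurethrally under isoflurane with 50 μL UPEC UTI89 (~10^9–10^10 CFU/mL; LB 24 h static 37 °C, PBS-washed). Six mice per group, killed 3 h post-inoculation. Urine, bladder and kidneys plated on EMB agar. Log CFU reduction taken against the 3 h untreated control baseline; Mann-Whitney test.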
# [6] = target: T1, CD209 antigen (Homo sapiens) (UniProt Q9NNX6); experiment: Binding affinity to Fc-IgG-tagged DC-SIGN carbohydrate recognizing domain at 1 mM
# T1 sequence (whole entry): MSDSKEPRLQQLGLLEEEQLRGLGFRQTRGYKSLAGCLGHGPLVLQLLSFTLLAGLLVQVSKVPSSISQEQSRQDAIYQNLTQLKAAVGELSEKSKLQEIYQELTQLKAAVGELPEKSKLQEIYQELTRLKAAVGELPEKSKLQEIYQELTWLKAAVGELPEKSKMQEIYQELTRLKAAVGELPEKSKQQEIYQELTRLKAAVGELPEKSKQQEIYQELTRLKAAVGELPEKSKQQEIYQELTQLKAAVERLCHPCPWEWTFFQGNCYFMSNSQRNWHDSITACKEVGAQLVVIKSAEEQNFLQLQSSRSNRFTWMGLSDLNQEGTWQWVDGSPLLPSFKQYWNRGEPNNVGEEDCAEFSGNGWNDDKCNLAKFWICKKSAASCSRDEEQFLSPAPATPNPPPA
# Outline: (§4)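 FimH-CRD (10 μg/mL), DC-SIGN-CRD-Fc (2.5 μg/mL) or MBP (10 μg/mL) coated overnight at 4 °C in 20 mM HEPES pH 7.4, 150 mM NaCl, 10 mM CaCl2. Competition against streptavidin-peroxidase TM-PAA polymer as in the FimH ELISA, test compounds at 1 mM. D-mannose at 50 mM as positive control.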
# [7] = Plasma protein binding […] by LC-MS analysis; assay type: ADME, cell-free; conditions: read-out: PPB (converted)
# Escherichia coli [8] = experiment: Antibacterial activity against Escherichia coli […] infected in urinary tract infection C3H/HeN mouse model assessed as log reduction in bacterial CFU in bladder of mouse at 50 mg/kg, iv administered as single dose 1 hr before infection and measured after 3 hrs post infection; assay type: functional; outline: as §3
# [9] = target: Mannose-binding protein C (Homo sapiens) (UniProt P11226); experiment: Binding affinity to MBP at 1 mM; outline: as §4
# [10] = target: Type 1 fimbrin D-mannose specific adhesin (Escherichia coli K-12) (UniProt P08191); experiment: Ratio IC50 for compound to IC50 for n-heptyl R-D-mannopyranoside for His-tagged FimH expressed in Escherichia coli HM125
# Outline: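 FimH-CRD-Th-6His (10 μg/mL) coated overnight at 4 °C in 20 mM HEPES, 150 mM NaCl, 1 mM CaCl2, pH 7.4, then blocked with 3% BSA. 4-fold compound dilutions in 5% DMSO competed with streptavidin-peroxidase TM-PAA polymer for 3 h at 25 °C. ABTS read at 415 nm, duplicates. IC50 divided by the IC50 of the heptyl mannoside reference run on the same plate.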
# Liver [11] = experiment: Metabolic stability of the compound in mouse liver microsomes assessed as Cyp 450-mediated degradation at 2 uM after 30 mins by LC-MS analysis in presence of NADPH; conditions: 0.5 h
# [12] = Cmax in urine of urinary tract infection C3H/HeN mouse model at 50 mg/kg, iv administered as single dose measured after 6 hrs by LC-MS analysis; assay type: ADME, organism-based; set-up: dose 50 mg/kg, route intravenous; outline: as §2
# [13] = Plasma protein binding in human by miniatured equilibrium dialysis method; assay type: ADME, cell-free; conditions: read-out: PPB (converted)
# Outline: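 Human plasma adjusted to pH 7.5 with analyte at 10 μM, dialysed against 0.1 M phosphate pH 7.5 (MWCO 12-14 K) for 5 h at 37 °C in triplicate. Compartments MeCN-precipitated and measured by LC-MS; fb = 1 − cbuffer/cplasma.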
# Escherichia coli [14] = experiment: Antibacterial activity against Escherichia coli […] infected in urinary tract infection C3H/HeN mouse model assessed as reduction in bacterial count in kidney of mouse at 50 mg/kg, iv administered as single dose 1 hr before infection and measured after 3 hrs post infection
# [15] = Thermodynamic solubility of the compound at pH 6.5 after 24 hrs by LC-MS analysis; assay type: physicochemical; conditions: buffer, read-out: Therm_solubility
# Outline: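 1 mg solid in 250 μL 50 mM phosphate pH 6.5, sonicated 15 min, shaken 2 h at 25 °C, left 24 h. pH measured, then filtered and diluted; concentration determined by LC-MS.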
# [16] = target: Type 1 fimbrin D-mannose specific adhesin (Escherichia coli K-12, UniProt P08191); experiment: Competitive inhibition of His-tagged FimH carbohydrate recognizing domain expressed in Escherichia coli HM125 using ABTS-substrate after 3 hrs by […] assay
# Outline: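 FimH-CRD-Th-6His from E. coli HM125 coated at 10 μg/mL overnight at 4 °C and blocked with 3% BSA. 4-fold compound dilutions in HEPES buffer pH 7.4 (5% DMSO) plus streptavidin-peroxidase TM-PAA polymer, 3 h at 25 °C. ABTS developed 4 min and read at 415 nm. Duplicates; heptyl mannoside reference on each plate.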
# Escherichia coli [17] = experiment: Antibacterial activity against Escherichia coli […] infected in urinary tract infection C3H/HeN mouse model assessed as log reduction in bacterial count in kidney of mouse at 50 mg/kg, iv administered as single dose 1 hr before infection and measured after 3 hrs post infection; assay type: functional, organism-based; set-up: dose 50 mg/kg
# Outline: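 Female C3H/HeN mice given antagonist iv (100 μL PBS, tail vein) or po as suspension, then infected. Infection: isoflurane anaesthesia, bladder emptied, 50 μL UTI89 at about 10^9-10^10 CFU/mL via transurethral catheter. Six mice per group, killed 3 h post-inoculation. Kidneys plated on EMB agar. Reduction taken against the 3 h untreated control mean; Mann-Whitney test.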
# [18] = AUC (0 to 24 hrs) in plasma of urinary tract infection C3H/HeN mouse model at 50 mg/kg, iv administered as single dose measured after 6 hrs by LC-MS analysis; assay type: ADME, organism-based; set-up: time < 24 hr, dose 50 mg/kg, route intravenous; outline: as §2
# Liver [19] = experiment: Metabolic stability of the compound in mouse liver microsomes assessed as degradation by carboxylesterase at 2 uM by LC-MS analysis in presence of CES inhibitor BNPP; assay type: ADME, Microsome
# Outline: (§5)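 Pooled male mouse liver microsomes (0.25 mg/mL) with 2 μM compound in 0.1 M TRIS pH 7.4 and 2 mM MgCl2 at 37 °C. Samples at 0, 1, 3, 6 and 15 min quenched in cold MeCN; LC-MS as % remaining. The inhibitor arm used microsomes pre-incubated 5 min with 1 mM BNPP.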
# [20] = Permeability of the compound assessed as membrane retention by PAMPA method; assay type: ADME; outline: as §1
# [21] = Stability of the compound in simulated gastrointestinal fluid assessed as compound remaining after 2 hrs by LC-MS analysis; assay type: physicochemical; conditions: read-out: Stability
# [22] = Lipophilicity, log D at pH 7.4 by miniatured shake flask method; assay type: physicochemical; conditions: buffer
# Outline: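 Octanol-saturated 0.1 M phosphate pH 7.4 containing analyte at 1 μM, overlaid with octanol at two volume ratios, three wells each. Shaken 2 h at 25 °C, then centrifuged; aqueous phase measured by LC-MS. log D computed from depletion. Accepted when the ratio means agree within 0.1.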
# [23] = AUC (0 to 24 hrs) in urine of urinary tract infection C3H/HeN mouse model assessed as Sodium3'-Chloro-4'-(alpha-D-mannopyranosyloxy)-biphenyl-4-carboxylate level at 50 mg/kg, po administered as single dose measured after 6 hrs by LC-MS analysis; assay type: ADME, organism-based; set-up: time < 24 hr, dose 50 mg/kg, route oral; conditions: in vivo
# Outline: (§6)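 Female C3H/HeN mice (19-25 g) given a single 50 mg/kg oral dose by gavage. Compound dissolved in DMSO, then diluted in 1% Tween-80/PBS to a suspension. Blood and urine (10 μL) sampled at 6 min, 30 min, 1, 2, 4, 6, 8 and 24 h. Proteins precipitated with methanol, then LC-MS; for the prodrug, both ester and carboxylate metabolite measured; n=6.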
# Plasma = experiment: AUC (0 to 24 hrs) in plasma of urinary tract infection C3H/HeN mouse model assessed as Sodium3'-Chloro-4'-(alpha-D-mannopyranosyloxy)-biphenyl-4-carboxylate level at 50 mg/kg, po administered as single dose measured after 6 hrs by LC-MS analysis; assay type: ADME, organism-based; set-up: time < 24 hr, dose 50 mg/kg, route oral; conditions: in vivo; outline: as §6
# [24] = Stability of the compound in simulated intestinal fluid assessed as compound remaining after 2 hrs by LC-MS analysis; assay type: physicochemical; conditions: read-out: Stability
# Outline: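 Simulated intestinal fluid (phosphate, NaOH, pancreatin, pH 6) at 37 °C, compound at 10 μM, 500 rpm. Samples at 0-120 min MeCN-quenched; LC-MS as % remaining versus initial.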
# [25] = AUC (0 to 24 hrs) in urine of urinary tract infection C3H/HeN mouse model at 50 mg/kg, po administered as single dose measured after 6 hrs by LC-MS analysis; assay type: ADME, organism-based; set-up: time < 24 hr, dose 50 mg/kg, route oral
# Outline: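 Female C3H/HeN mice (19-25 g) gavaged once at 50 mg/kg. Compound dissolved in DMSO and diluted in 1% Tween-80/PBS as a suspension, or given in 200 μL PBS. Blood and urine sampled at 6 min to 24 h, methanol-precipitated, and analysed by LC-MS. For the prodrug, both parent and carboxylate metabolite were measured.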
# [26] = AUC (0 to 24 hrs) in plasma of urinary tract infection C3H/HeN mouse model at 50 mg/kg, po administered as single dose measured after 6 hrs by LC-MS analysis; assay type: ADME, organism-based; set-up: time < 24 hr, dose 50 mg/kg, route oral; outline: as §6
# [27] = Apparent permeability across human Caco2 cells after 120 mins by HPLC analysis; assay type: ADME, cell-based; conditions: Caco-2
# Outline: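 Caco-2 cells at passage 60-65 seeded on Transwells and used on days 19-21 in DMEM without pyruvate/phenol red. Only monolayers with TEER >300 Ωcm2 before and after were kept. Apical dosing from 10 mM stock, shaken at 250 rpm. Basolateral samples at 5-120 min by HPLC; Papp = (dQ/dt)/(A·c0). Triplicates.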
# Liver [28] = experiment: Metabolic stability of the compound in mouse liver microsomes assessed as degradation by carboxylesterase at 2 uM by LC-MS analysis; assay type: ADME, Microsome; outline: as §5
# Chain of Type 1 fimbrin D-mannose specific adhesin (P08191 whole entry, the tested form may be a part): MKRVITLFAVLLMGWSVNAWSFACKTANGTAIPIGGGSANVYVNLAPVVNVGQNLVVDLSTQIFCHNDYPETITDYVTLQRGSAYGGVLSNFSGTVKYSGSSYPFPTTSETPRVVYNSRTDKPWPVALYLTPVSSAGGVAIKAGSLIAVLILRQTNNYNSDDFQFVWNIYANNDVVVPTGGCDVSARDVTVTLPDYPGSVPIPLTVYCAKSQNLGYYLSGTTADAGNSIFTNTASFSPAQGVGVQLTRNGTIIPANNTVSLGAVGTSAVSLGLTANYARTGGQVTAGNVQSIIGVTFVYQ
# Chain of Type 1 fimbrin D-mannose specific adhesin (Escherichia coli K-12) (P08191 whole entry): as the sequence (P08191 whole entry, the tested form may be a part) above
# Chain of Mannose-binding protein C (Homo sapiens) (P11226 whole entry): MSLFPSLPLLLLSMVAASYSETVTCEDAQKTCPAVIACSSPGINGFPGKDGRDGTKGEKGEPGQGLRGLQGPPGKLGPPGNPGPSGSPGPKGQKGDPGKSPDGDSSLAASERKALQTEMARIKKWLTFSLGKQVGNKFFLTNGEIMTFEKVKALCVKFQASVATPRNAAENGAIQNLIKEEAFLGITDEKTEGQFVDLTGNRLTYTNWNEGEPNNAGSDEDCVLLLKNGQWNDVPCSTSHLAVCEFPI
smiles,measurement,setting,value
O=C([O-])c1ccc(-c2ccc(O[C@H]3O[C@H](CO)[C@@H](O)[C@H](O)[C@@H]3O)cc2)cc1.[Na+],pKa,[1],3.88
same,permeability,[2],impermeable
same,AUC(0-t) at 24 h,[3],140 µg·h/mL
same,Cmax,[4],34400 ng/mL
same,FC,Escherichia coli [5],>2
same,Activity,[6],inactive
same,fraction unbound,[7],0.27
same,FC,Escherichia coli [8],4.5
same,Activity,[9],inactive
same,Ratio IC50,[10],0.15
same,Stability,Liver [11],Stable
same,Cmax,[12],510 µg/mL
same,fraction unbound,[13],0.27
same,Activity,Escherichia coli [14],Active
same,solubility thermodynamic at 24 h,[15],> 3000 µg/mL
same,IC50,[16],17.1 nM
same,Activity,Escherichia coli [17],Active
same,AUC(0-t) at 24 h,[18],19300 ng·h/mL
COC(=O)c1ccc(-c2ccc(O[C@H]3O[C@H](CO)[C@@H](O)[C@H](O)[C@@H]3O)c(Cl)c2)cc1,Stability,Liver [19],Stable
same,permeability,[20],41%
same,remaining at 2 h,[21],80%
same,logD,[22],2.32
same,AUC,[23],21.69 µg·h/mL
same,AUC,Plasma,2.1 µg·h/mL
same,Ratio IC50,[10],0.06
same,remaining at 2 h,[24],80%
same,AUC(0-t) at 24 h,[25],1890 ng·h/mL
same,fraction unbound,[13],0.06
same,solubility thermodynamic at 24 h,[15],11.9 µg/mL
same,AUC(0-t) at 24 h,[26],1020 ng·h/mL
same,Papp at 2 h,[27],2.05 ×10⁻⁶ cm/s
same,IC50,[16],4.8 nM
same,Stability,Liver [28],Unstable
